The source made the active and inactive calls. No cut-off for these calls is given here.
What was measured:
[1] = Cytotoxicity against human Huh-7 cells assessed as reduction in cell viability measured after 48 hrs in presence of ENT1 inhibitor NBTI […]; assay type: cell-based; details: with NBTI (ENT1 inhibitor; concentration not stated), read-out: TC50
Hepatitis C virus [2] = test: Antiviral activity against HCV infected in human Huh-7 cells assessed as reduction in viral replication measured after 48 hrs by luciferase reporter gene assay; assay type: functional, organism-based, Hepacivirus hominis; details: Huh-7, 48 h
Procedure, shortened: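 Replicon-bearing Huh7 cells seeded at 10,000/well and allowed to attach for 24 h at 37 °C. Triplicate biological wells then treated 48 h with compound in DMEM, 10% FBS, 0.5% DMSO final. Bright-Glo luminescence expressed relative to untreated cells. IC50 from a four-parameter logistic fit.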

[3] = Cytotoxicity against human Huh-7 cells assessed as reduction in cell viability measured after 48 hrs by celltiter-glo assay; assay type: cell-based; details: read-out: TC50
[4] = Stability in pH 8 aqueous buffer assessed as parent compound remaining at 200 uM measured after 4 hrs by UV spectrophotometry; assay type: physicochemical; details: read-out: Stabilty
Procedure, shortened: (§1)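 Compound diluted to […] in aqueous buffers at pH 1.0, 2.0, 4.0, 6.0 or 8.0 and held 4 h at 40 °C. Intact prodrug separated by reverse-phase HPLC. 260 nm peak area after incubation compared with untreated prodrug, giving % remaining.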

HepG2 = test: Cytotoxicity against human HepG2 cells assessed as reduction in cell viability measured after 96 hrs by celltiter-glo assay; assay type: functional; details: read-out: TC50 (the source's name)
[5] = Cytotoxicity against human BXPC-3 cells assessed as reduction in cell viability measured after 96 hrs by celltiter-glo assay; assay type: cell-based; details: read-out: TC50
[6] = Cytotoxicity against HEK293 cells assessed as reduction in cell viability measured after 96 hrs by celltiter-glo assay; assay type: cell-based; details: human, read-out: TC50
[7] = Stability in pH 1 aqueous buffer assessed as parent compound remaining at 200 uM measured after 4 hrs by UV spectrophotometry; assay type: physicochemical; details: read-out: Stabilty; procedure, shortened: as §1
[8] = Cytotoxicity against human MCF7 cells assessed as reduction in cell viability measured after 96 hrs by celltiter-glo assay; assay type: cell-based; details: read-out: TC50
[9] = Toxicity in human Huh-7 cells assessed as reduction in cell viability measured after 96 hrs by celltiter-glo assay; assay type: cell-based; details: read-out: TC50
[10] = Ratio of gemcitabine TC50 to test compound TC50 for cytotoxicity against human MCF7 cells assessed as reduction in cell viability; assay type: cell-based
[11] = Stability in pH 4 aqueous buffer assessed as parent compound remaining at 200 uM measured after 4 hrs by UV spectrophotometry; assay type: physicochemical; details: read-out: Stabilty; procedure, shortened: as §1
[12] = Stability in pH 6 aqueous buffer assessed as parent compound remaining at 200 uM measured after 4 hrs by UV spectrophotometry; assay type: physicochemical; details: read-out: Stabilty; procedure, shortened: as §1
[13] = Ratio of gemcitabine TC50 to test compound TC50 for cytotoxicity against human BXPC-3 cells assessed as reduction in cell viability; assay type: cell-based
[14] = Stability in pH 2 aqueous buffer assessed as parent compound remaining at 200 uM measured after 4 hrs by UV spectrophotometry; assay type: physicochemical; details: read-out: Stabilty; procedure, shortened: as §1
Hepatitis C virus [15] = test: Antiviral activity against HCV infected in human Huh-7 cells assessed as reduction in viral replication at 25 to 1000 nM measured after 48 hrs in presence of cytidine by luciferase reporter gene assay; assay type: functional, organism-based; details: Hepacivirus hominis, dose 25-1000 nM
Procedure, shortened: (§2)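 Huh7 cells carrying an HCV luciferase replicon, grown in DMEM with 10% FBS and G418. Cells treated 48 h continuously with compound at 25–1,000 nM, either alone or together with 50 µM cytidine or 2′-deoxycytidine. Luciferase activity read in lysates. Three biological replicates, SD.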

Hepatitis C virus [16] = test: Antiviral activity against HCV infected in human Huh-7 cells assessed as reduction in viral replication at 25 to 1000 nM measured after 48 hrs in presence of deoxycytidine by luciferase reporter gene assay; assay type: functional, organism-based; details: Hepacivirus hominis, dose 25-1000 nM; procedure, shortened: as §2
Hepatitis C virus [17] = test: Antiviral activity against HCV infected in human Huh-7 cells assessed as reduction in viral replication at 500 nM measured after 24 to 30 hrs by luciferase reporter gene assay; assay type: functional, Hepacivirus hominis; parameters: scale not given: the % may be the effect or the level left; details: time 24-30 hrs
Procedure, shortened: (§3)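 Huh7 luciferase replicon cells treated with 500 nM compound or mock for up to 48 h. Cells were lysed at various times and the lysates snap-frozen in liquid nitrogen. All lysates were then assayed for luciferase together.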

Hepatitis C virus [18] = test: Antiviral activity against HCV infected in human Huh-7 cells assessed as reduction in viral replication at 500 nM measured after 48 hrs by luciferase reporter gene assay; assay type: functional, organism-based; details: Hepacivirus hominis; procedure, shortened: as §3
Hepatitis C virus [19] = test: Antiviral activity against HCV infected in human Huh-7 cells assessed as reduction in viral replication preincubated for 2 hrs followed by replacement with fresh culture medium and measured after 46 hrs by luciferase reporter gene assay; assay type: functional, organism-based, Hepacivirus hominis
Procedure, shortened: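 HCV luciferase-replicon Huh7 cells were seeded at 10,000 cells/well and allowed 24 h to attach. Three biological replicates were exposed to graded compound in DMEM/10% FBS/0.5% DMSO for 2 h only, then the medium was replaced with fresh growth medium for 46 h at 37 °C.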

Hepatitis C virus [20] = test: Ratio of IC50 for antiviral activity against HCV infected in human Huh-7 cells assessed as reduction in viral replication preincubated for 2 hrs followed by replacement with fresh culture medium and measured after 46 hrs by luciferase reporter gene assay to IC50 for antiviral activity against HCV infected in human Huh-7 cells assessed as reduction in viral replication measured after 48 hrs by …; assay type: functional, Hepacivirus hominis

SMILES	IC50 (Hepatitis C virus [2]) [nM]	CC50 at 48 h [3] [µM]	further results
O=C(Nc1ccn([C@@H]2O[C@H](CO)[C@@H](O)C2(F)F)c(=O)n1)c1ccc2c(c1)OCCO2	127	855	remaining at 4 h, 200 µM [4]: 100%; CC50 (HepG2): 1.1 µM; CC50 at 96 h [5]: 1.2 µM; CC50 at 96 h [6]: 5.6 µM; remaining at 4 h, 200 µM [7]: 71%; CC50 at 96 h [8]: 1.4 µM; CC50 at 96 h [9]: 3.3 µM; selectivity ratio [10]: ≤ 24; remaining at 4 h, 200 µM [11]: 100%; remaining at 4 h, 200 µM [12]: 100%; selectivity ratio [13]: ≤ 620; remaining at 4 h, 200 µM [14]: 100%
O=C(Nc1ccn([C@@H]2O[C@H](CO)[C@@H](O)C2(F)F)c(=O)n1)c1ccc2c(c1)OCCCO2	91.5	881	–
O=C(Nc1ccn([C@@H]2O[C@H](CO)[C@@H](O)C2(F)F)c(=O)n1)c1cc(Cl)cc(Cl)c1	25.5	110	remaining at 4 h, 200 µM [4]: 35.4%; CC50 (HepG2): 0.6 µM; Activity (Hepatitis C virus [15]): inactive; Activity (Hepatitis C virus [16]): inactive; Activity (Hepatitis C virus [17]): 50%; Activity (Hepatitis C virus [18]): Active; CC50 at 96 h [6]: 1.2 µM; remaining at 4 h, 200 µM [7]: 35%; CC50 at 96 h [8]: 0.33 µM; CC50 at 96 h [9]: 4.2 µM; selectivity ratio [10]: ≤ 24; remaining at 4 h, 200 µM [11]: 98.4%; remaining at 4 h, 200 µM [12]: 99.6%; remaining at 4 h, 200 µM [14]: 82%
O=C(Nc1ccn([C@@H]2O[C@H](CO)[C@@H](O)C2(F)F)c(=O)n1)C1Cc2ccccc2C1	10	> 500	–
COc1cc(OC)cc(C(=O)Nc2ccn([C@@H]3O[C@H](CO)[C@@H](O)C3(F)F)c(=O)n2)c1	73.4	962	CC50 (HepG2): 3 µM; Activity (Hepatitis C virus [15]): inactive; Activity (Hepatitis C virus [16]): inactive; CC50 at 96 h [6]: 4 µM; CC50 at 96 h [8]: 1.6 µM; CC50 at 96 h [9]: 18.5 µM; selectivity ratio [10]: ≤ 24
COc1cccc(OC)c1C(=O)Nc1ccn([C@@H]2O[C@H](CO)[C@@H](O)C2(F)F)c(=O)n1	451	4580	–
O=C(Nc1ccn([C@@H]2O[C@H](CO)[C@@H](O)C2(F)F)c(=O)n1)c1cccc2c1CCCC2	161	92	–
COC(=O)N[C@H](C(=O)N1CCC[C@H]1c1ncc(-c2ccc(-c3ccc(-c4cnc([C@@H]5CCCN5C(=O)[C@@H](NC(=O)OC)C(C)C)[nH]4)cc3)cc2)[nH]1)C(C)C	0.031	–	–
O=C(Nc1ccn([C@@H]2O[C@H](CO)[C@@H](O)C2(F)F)c(=O)n1)c1ccc2c(c1)CCCC2	86	132	–
O=C(Nc1ccn([C@@H]2O[C@H](CO)[C@@H](O)C2(F)F)c(=O)n1)c1ccc2c(c1)OC(F)(F)O2	46.4	188	–
O=C(Nc1ccn([C@@H]2O[C@H](CO)[C@@H](O)C2(F)F)c(=O)n1)c1c(Br)ccc2c1OCO2	340	2210	–
O=C(Nc1ccn([C@@H]2O[C@H](CO)[C@@H](O)C2(F)F)c(=O)n1)c1ccc(Cl)cc1Cl	77.5	> 100	–
Cc1cc2c(cc1C(=O)Nc1ccn([C@@H]3O[C@H](CO)[C@@H](O)C3(F)F)c(=O)n1)OCCO2	1690	626	–
O=C(Nc1ccn([C@@H]2O[C@H](CO)[C@@H](O)C2(F)F)c(=O)n1)c1cc2c(cc1[N+](=O)[O-])OCO2	46.7	> 500	–
O=C(Nc1ccn([C@@H]2O[C@H](CO)[C@@H](O)C2(F)F)c(=O)n1)c1ccc2c(c1)OCO2	59.8	470	remaining at 4 h, 200 µM [4]: 92%; CC50 (HepG2): 2.8 µM; CC50 at 48 h [1]: 440 µM; CC50 at 96 h [5]: 0.72 µM; CC50 at 96 h [6]: 4.1 µM; remaining at 4 h, 200 µM [7]: 64%; IC50 (Hepatitis C virus [19]): 3.1 µM; CC50 at 96 h [8]: 1.2 µM; Ratio IC50 (Hepatitis C virus [20]): 51; CC50 at 96 h [9]: 7 µM; selectivity ratio [10]: ≤ 24; remaining at 4 h, 200 µM [11]: 100%; remaining at 4 h, 200 µM [12]: 100%; selectivity ratio [13]: ≤ 620; remaining at 4 h, 200 µM [14]: 100%
O=C(Nc1ccn([C@@H]2O[C@H](CO)[C@@H](O)C2(F)F)c(=O)n1)c1ccc2c(c1)C(=O)c1ccccc1C2=O	12.8	249	–

Second part, led by results:

IC50 (Hepatitis C virus [2]) [nM]	SMILES	CC50 at 48 h [3] [µM]	further results
58.4	CCc1ccc(C(=O)Nc2ccn([C@@H]3O[C@H](CO)[C@@H](O)C3(F)F)c(=O)n2)cc1	490	CC50 at 48 h [1]: 360 µM
60	COc1ccc(C(=O)Nc2ccn([C@@H]3O[C@H](CO)[C@@H](O)C3(F)F)c(=O)n2)cc1	572	–
126	O=C(Nc1ccn([C@@H]2O[C@H](CO)[C@@H](O)C2(F)F)c(=O)n1)c1ccc2ccccc2c1	125	–
37.6	O=C(Nc1ccn([C@@H]2O[C@H](CO)[C@@H](O)C2(F)F)c(=O)n1)c1ccc(Cl)cc1	138	–
19.3	COc1c(Cl)cc(C(=O)Nc2ccn([C@@H]3O[C@H](CO)[C@@H](O)C3(F)F)c(=O)n2)cc1Cl	> 100	–
177	CC1(C)Cc2ccc(C(=O)Nc3ccn([C@@H]4O[C@H](CO)[C@@H](O)C4(F)F)c(=O)n3)cc2O1	1160	–
185	O=C(Nc1ccn([C@@H]2O[C@H](CO)[C@@H](O)C2(F)F)c(=O)n1)c1ccc2cc(Br)ccc2c1	74	–
43.1	Cc1ccc(C(=O)Nc2ccn([C@@H]3O[C@H](CO)[C@@H](O)C3(F)F)c(=O)n2)cc1	329	CC50 at 48 h [1]: 240 µM
93.5	COc1ccc2cc(C(=O)Nc3ccn([C@@H]4O[C@H](CO)[C@@H](O)C4(F)F)c(=O)n3)ccc2c1	168	–
17.4	O=C(Nc1ccn([C@@H]2O[C@H](CO)[C@@H](O)C2(F)F)c(=O)n1)c1ccc(Cl)c(Cl)c1	> 100	–
145	O=C(Nc1ccn([C@@H]2O[C@H](CO)[C@@H](O)C2(F)F)c(=O)n1)c1ccc2c(c1)CCO2	954	–
58.6	O=C(Nc1ccn([C@@H]2O[C@H](CO)[C@@H](O)C2(F)F)c(=O)n1)c1ccc2c(c1)CCC2	378	–
